Screens deposited in PubChem BioAssay by Johns Hopkins Ion Channel Center.
A selection: hits, their analogues and other compounds. The true share with any hit is near 3.5%.
MrgX1 antag – blocks BAM8-22 activation of human MrgX1 receptor | 310,000 compounds, 1.3% hits | AID 588676 | Q96LB2 | MRGX1-HEK293 calcium flux, Fluo-4, BAM8-22 antagonism; hits give low values | B-score at 10 µM;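 active = calcium-response B-score plate-corrected more than 3 library SD below zero, starting fluorescence within 5 deviations, no agonist response on first addition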;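 note: peak minus trough fluorescence over baseline after final BAM8-22 challenge near maximal dose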
Target sequence (Q96LB2 whole entry, looked up): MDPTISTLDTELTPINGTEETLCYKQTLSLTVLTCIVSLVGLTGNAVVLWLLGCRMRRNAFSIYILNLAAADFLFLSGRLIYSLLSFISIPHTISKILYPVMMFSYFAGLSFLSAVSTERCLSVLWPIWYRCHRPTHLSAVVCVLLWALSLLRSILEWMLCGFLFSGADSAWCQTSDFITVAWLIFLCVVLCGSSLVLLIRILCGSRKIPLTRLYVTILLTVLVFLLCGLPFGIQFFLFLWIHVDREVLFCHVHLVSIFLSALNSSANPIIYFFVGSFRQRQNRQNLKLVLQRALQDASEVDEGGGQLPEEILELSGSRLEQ
RGS4 block – human RGS4 inhibition; B-score at 10 µM; AID 463165; HEK293 M3R/RGS4 inducible, Fluo-4 calcium flux; hits give high values; triggered by carbachol at its EC20; 310,000 compounds, 0.45% hits;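 active = B-score, a plate-corrected calcium signal, over three deviations above library mean, with baseline fluorescence within five deviations of library mean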;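 note: RGS4 expression induced by doxycycline in cells with stable M3 receptor; B-score is computed from the integrated fluorescence ratio over baseline after carbachol; higher B-score means a larger calcium signal and so more RGS4 inhibition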
Target sequence (P49798 whole entry, looked up): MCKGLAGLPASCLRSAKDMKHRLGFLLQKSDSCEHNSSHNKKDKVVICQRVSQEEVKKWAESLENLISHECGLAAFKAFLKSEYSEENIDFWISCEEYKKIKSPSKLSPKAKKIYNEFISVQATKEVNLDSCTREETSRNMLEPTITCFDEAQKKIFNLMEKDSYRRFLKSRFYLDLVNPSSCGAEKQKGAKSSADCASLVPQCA
MrgX1 ag – human MrgX1 receptor agonism, primary screen. Q96LB2. MrgX1-HEK293 cells, Fluo-4 calcium fluorescence, agonist mode; hits give high values. B-score at 10 µM. 310,000 compounds, 0.44% hits. AID 588627;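 active = calcium response B-score plate-corrected fluorescence ratio at least 3 library SD, with starting fluorescence B-score inside 5 SD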
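Material – MrgX1-expressing HEK293 cells · Input – 15,000 cells seeded per well · Dosing – compound as first of three additions · Times – overnight seeding, then 1 h dark dye loading · Measured by – kinetic Fluo-4 NW fluorescence of intracellular calcium · Read-out – B-scored fluorescence response ratio · Benchmarks – positive and negative control wells on each plate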
MrgX1 PAM – allosterically activates human MrgX1 receptor signaling. Q96LB2. MrgX1-HEK293, Fluo-4 calcium flux, FDSS; hits give high values. B-score at 10 µM. 310,000 compounds, 0.63% hits. AID 588675;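 active = plate-corrected calcium response at least 3 library SD above typical, normal starting fluorescence, not activating the receptor alone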;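 note: compound read alongside a low EC10 to EC30 dose of BAM8-22 agonist; peak minus trough fluorescence over baseline measured at the second addition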
RGS4 pot – potentiators or activators of RGS4; HEK293 M3R/inducible RGS4, carbachol calcium flux Fluo4; hits give low values; B-score at 10 µM; 310,000 compounds, 0.92% hits;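 active = B-score of the integrated calcium signal more than 4 SD below the library mean, with starting fluorescence not abnormally high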;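 note: negative B-score means reduced calcium response which marks RGS4 activation or potentiation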
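test system = M3R-expressing HEK293 line, RGS4 induced by doxycycline | probe or stimulus = carbachol at ECmax as muscarinic agonist stimulus | timing = dye loading 30 min 37 °C, buffer rest 30 min RT | signal = calcium dye Fluo4 fluorescence | evaluation = B score from integrated fluorescence ratio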
RGS4 inh valid – validation of RGS4 inhibitors; shares compounds with RGS4 block; HEK293 M3R/RGS4, carbachol calcium Fluo-4 fluorescence; carbachol added at its EC20; 0 = buffer wells, 100 = carbachol control; calcium response, % at 10 µM; 1,700 compounds, 65% hits;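 active = duplicate-averaged calcium response above the buffer-only control mean plus 5 SD of those controls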;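 note: integrated fluorescence ratio F max minus min over baseline F0; higher response in RGS4-induced cells means RGS4 inhibition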
RGS4 uninduced – non-induced cell nonspecific activity of RGS4 inhibitors | shares compounds with RGS4 block | HEK293 M3R non-induced, carbachol calcium Fluo-4; submaximal (EC20) carbachol stimulus; buffer wells 0%, carbachol control wells 100% | activity (percent), % at 10 µM | 1,900 compounds, 20% hits; call rule not given here;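 note: RGS4 induction absent so cells express M3R without RGS4; higher means more calcium signal and flags a non-specific hit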
RGS4 inh ctr2 – second counter-screen for RGS4 inhibitors: non-induced cells without carbachol | shares compounds with RGS4 block | HEK293 M3R/RGS4 non-induced, Fluo-4 calcium, no carbachol; normalised: buffer wells 0%, carbachol wells 100% | calcium response (agonist-mode artifact), % at 10 µM | 1,900 compounds, 22% hits | AID 493001;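 active = duplicate-averaged calcium rise in uninduced cells above buffer wells' mean plus 5 SD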
Of the large screens only hits and unclear results are named; the others gave an inactive call (follow-up assays come after a bar, where shown).

CC(C)c1nnc(NC(=O)c2sc3ccccc3c2Cl)s1	RGS4 block 4.8 | RGS4 inh valid inactive | RGS4 uninduced inactive | RGS4 inh ctr2 inactive
CCCc1nc2nc(C)c(NS(=O)(=O)c3ccc(CC(C)C)cc3)c(=O)n2[nH]1	none
COc1ccc(C2=NN(CN3C(=O)C(=O)c4ccccc43)C(c3ccc(C)cc3)C2)cc1 (stereo not drawn)	RGS4 block 6.7 | RGS4 inh valid 18% | RGS4 uninduced inactive | RGS4 inh ctr2 inactive
CC(C)(C)c1ccc(C(=O)N2CCC(C(=O)NC3CC3)CC2)cc1	none
COc1ccc(NS(=O)(=O)c2ccc(Cl)c(N)c2)cc1Br	RGS4 block 8.64 | RGS4 inh valid 15.0% | RGS4 uninduced 31.5% | RGS4 inh ctr2 inactive
N#C/C(=C/c1cccc(O)c1)C(=O)NCc1ccc(Cl)cc1	RGS4 block 5.93 | RGS4 inh valid 80.0% | RGS4 uninduced 73.0% | RGS4 inh ctr2 inactive
O=C(O)CSc1nc(-c2ccccc2)nc2c1oc1ccccc12	none | RGS4 inh valid inactive | RGS4 uninduced inactive | RGS4 inh ctr2 inactive
CC(=O)N1CC(=O)N=C1SCC(=O)Nc1nc(-c2ccccc2)c(-c2ccccc2)s1	RGS4 block 8.68 | RGS4 inh valid 29.0% | RGS4 uninduced inactive | RGS4 inh ctr2 inactive
O=C(NCC(=O)N1CCN(c2ccccc2)CC1)c1cccs1	none
O=C(NNC(=O)c1ccc(-n2cncn2)c([N+](=O)[O-])c1)c1cccc(Cl)c1	none
CCn1c2ccccc2c2cc(NC(=O)CSc3nnc(-c4ccc(OC)c(OC)c4)n3N)ccc21	none | RGS4 inh valid inactive | RGS4 uninduced inactive | RGS4 inh ctr2 inactive
O=C1/C(=C\c2ccc(Br)cc2)SC(=S)N1NS(=O)(=O)c1ccccc1	none
CCN(CC(=O)Nc1cccc(S(=O)(=O)N2CCOCC2)c1)Cc1ccccc1	none
COc1ccc(Nc2nnc(-c3ccc(C)cc3)c3ccccc23)cc1C(=O)N1CCCCC1	none | RGS4 uninduced inactive | RGS4 inh ctr2 inactive
Nn1c(Cc2cccc3ccccc23)nnc1SCCOc1ccc(Br)cc1	none | RGS4 inh valid inactive | RGS4 uninduced inactive | RGS4 inh ctr2 inactive
Cc1ccc(N2CCN(S(=O)(=O)c3ccc4c(c3)n(C)c(=O)c(=O)n4C)CC2C)cc1 (stereo not drawn)	none
Cc1onc(-c2ccccc2)c1NC(=O)N(CCC#N)Cc1cccs1	none | RGS4 inh valid inactive | RGS4 uninduced inactive | RGS4 inh ctr2 inactive
COc1ccc(-c2cc(C(F)(F)F)n3nc(C(=O)NCc4ccco4)cc3n2)cc1OC	RGS4 block 8.2 | RGS4 inh valid 10% | RGS4 uninduced inactive | RGS4 inh ctr2 10%
CCOC(=O)c1ccc(CC(=O)c2ccc(O)cc2O)o1	none
O=C(CN(C(=O)CNS(=O)(=O)c1ccc(F)cc1)c1ccccc1F)NCc1ccco1	RGS4 block 4.92 | RGS4 inh valid inactive | RGS4 uninduced inactive | RGS4 inh ctr2 inactive
COc1cc2c(cc1OC)CN(CCC(=O)c1ccc(Br)cc1)CC2	RGS4 block 21 | RGS4 inh valid 54% | RGS4 uninduced inactive | RGS4 inh ctr2 28%
N#CCSc1nc(N)c(C#N)c(C2CCCCC2)c1C#N	RGS4 block 5.06 | RGS4 inh valid 16.0% | RGS4 uninduced 49.5% | RGS4 inh ctr2 inactive
N#C/C(=C\c1c[nH]c2ccccc12)C(=O)NCC1CCCO1 (stereo not drawn)	none
CC(C(=O)C12CC3CC(CC(C3)C1)C2)N1CCOCC1 (stereo not drawn)	none
COc1cc(/C=C(\C#N)C(=O)NC2CCCCC2C)ccc1OS(=O)(=O)c1ccc(C)cc1 (stereo not drawn)	none
Cc1c(NC(=S)Nc2ccc(Cl)cc2)c(=O)n(-c2ccccc2)n1C	none
COc1cc2c(cc1OC)C(SC)=NC(C)(C)C2	none | RGS4 uninduced 46% | RGS4 inh ctr2 inactive
CCOC(=O)[C@@H]1[C@H]2COc3ccc(Br)cc3[C@@H]2N2C(=O)N(c3ccc(OC)cc3)C(=O)[C@]12C	none
CC(C)(C)C1CCc2c(sc(NC(=O)C3CC=CCC3C(=O)O)c2C#N)C1 (stereo not drawn)	none
Cc1sc2nc(CN(Cc3cccs3)C(=O)NC3CCCCC3)[nH]c(=O)c2c1C	none | RGS4 uninduced inactive | RGS4 inh ctr2 inactive
CC(=O)Nc1nc(-c2ccc3ccccc3c2)cs1	RGS4 block 5.1 | RGS4 inh valid inactive | RGS4 uninduced inactive | RGS4 inh ctr2 inactive
CCOC(=O)CNc1nnc(SCC(=O)OCC)[nH]c1=O	none | RGS4 uninduced inactive | RGS4 inh ctr2 inactive
CCOC(=O)C1CCCN(C(=O)c2cn(-c3ccccc3)nc2-c2cccnc2)C1 (stereo not drawn)	none
Cc1cc(N(CCO)CCO)ccc1N=Nc1cc(F)ccc1F	RGS4 block 7.3 | RGS4 inh valid 17.5% | RGS4 uninduced 41.0% | RGS4 inh ctr2 inactive
O=C(O)C1CCN(c2nc(-c3ccccc3)nc3c2oc2ccccc23)CC1	none
Cc1nc2ccccc2cc1OCc1ccc(Cl)cc1	none
CN(CC(=O)Nc1cc(Cl)cc(Cl)c1)Cc1cccs1	none
COCCN(Cc1cc2cc3c(cc2nc1Cl)OCO3)C(=O)c1ccc(C)cc1	none
CCCCC1=CC2=C(c3ccco3)C(=O)C(C)(OC(=O)c3ccc(OC)cc3)C(=O)C2=CN1CCCN(CC)CC (stereo not drawn)	none | RGS4 inh valid inactive | RGS4 uninduced inactive | RGS4 inh ctr2 inactive
CS(=O)(=O)N(CC(=O)Nc1ccccc1C(=O)N1CCCC1)c1ccccc1Br	none
COc1ccc(CNC(=O)CCNS(=O)(=O)c2ccc(C)cc2)cc1	none | RGS4 inh valid inactive | RGS4 uninduced inactive | RGS4 inh ctr2 inactive
C=CCN1C(=O)c2cccc3c(N4CCCCC4)ccc(c23)C1=O	none
CCC(C(=O)Nc1ccc(C(=O)Nc2ccccc2C(=O)O)cc1)c1ccccc1 (stereo not drawn)	none
CC1C/C(=C/c2ccccn2)C(=O)/C(=C/c2ccccn2)C1 (stereo not drawn)	RGS4 block 10 | RGS4 inh valid 36% | RGS4 uninduced inactive | RGS4 inh ctr2 13%
Nn1c(Cc2cccc3ccccc23)nnc1SCCOc1ccc(F)cc1	RGS4 block 6.5 | RGS4 inh valid inactive | RGS4 uninduced inactive | RGS4 inh ctr2 inactive
CC1Nc2ncnc(N3CCc4ccccc4C3)c2N(Cc2ccc(Cl)cc2)C1=O (stereo not drawn)	none
